Screening results from PubChem.
EP2 antag = human EP2 receptor antagonists, primary screen, TR-FRET cAMP, C6 glioma cells; 0.52% of 260,000 active; C6 glioma cells expressing human EP2; cells stimulated with saturating PGE2; inhibition, % at 25 µM; AID 1422, 2008; Prostaglandin E2 receptor EP2 subtype (Homo sapiens), P43116;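 active means percent inhibition above 40 after rounding to a whole number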;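 further: rat C6 glioma host cells with rolipram phosphodiesterase inhibitor present; the protocol text gives 20 µM as final concentration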
Target sequence (P43116 whole entry, looked up): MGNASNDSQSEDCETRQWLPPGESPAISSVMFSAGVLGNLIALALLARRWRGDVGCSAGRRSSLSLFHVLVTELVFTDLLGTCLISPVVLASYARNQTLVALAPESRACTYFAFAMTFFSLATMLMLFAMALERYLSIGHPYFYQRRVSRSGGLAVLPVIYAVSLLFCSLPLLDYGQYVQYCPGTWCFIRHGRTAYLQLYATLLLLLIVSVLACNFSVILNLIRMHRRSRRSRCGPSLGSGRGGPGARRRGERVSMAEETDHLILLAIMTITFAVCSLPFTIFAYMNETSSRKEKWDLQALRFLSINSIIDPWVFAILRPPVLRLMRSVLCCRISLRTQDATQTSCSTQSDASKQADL
EP2 modulator = EP2 receptor modulators, cAMP readout, primary screen, cell-based, HTRF cAMP, PGE2 stimulation; 0.83% of 260,000 active; induction, % at 25 µM; EP2-expressing cells, cAMP HTRF FRET, PGE2 co-stimulation;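 active means compounds whose cAMP rise, as percent of the full-agonist control response, exceeds 60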;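 further: rat C6 glioma line stably carrying human EP2 under a CMV promoter; the protocol text gives 20 µM as final concentration; 100% = response of wells given 1 µM PGE2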
PHOSPHO1 inh = PubChem AID 1565; recombinant PHOSPHO1, absorbance phosphatase assay; inhibition, % at 13.3 µM; 1.1% of 290,000 active; in the data active means inhibition above about 60%
Target sequence (Q8TCT1 whole entry, looked up): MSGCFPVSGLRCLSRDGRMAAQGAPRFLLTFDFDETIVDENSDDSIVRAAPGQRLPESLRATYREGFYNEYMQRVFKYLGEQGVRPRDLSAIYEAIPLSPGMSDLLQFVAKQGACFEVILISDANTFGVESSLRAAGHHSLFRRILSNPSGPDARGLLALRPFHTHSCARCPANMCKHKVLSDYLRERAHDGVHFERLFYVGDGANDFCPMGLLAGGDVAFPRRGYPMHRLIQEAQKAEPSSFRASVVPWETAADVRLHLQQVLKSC
HKDC1 inh = HKDC1 hexokinase inhibitors, primary screen, biochemical, fluorescence, uHTS. inhibition, % at 20 µM. recombinant HKDC1, G6PDH/diaphorase resazurin coupled fluorescence. 0.16% of 340,000 active. Q2TB90;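 active means inhibition above about 35% when tested at 20 µM, limit read from the data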;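 further: plate controls were DMSO wells with enzyme for no effect and DMSO wells lacking enzyme for full effect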
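Test system: recombinant HKDC1 (HK5) hexokinase enzyme, produced in-house / Doses: 20 µM test compound, 1% DMSO / Timing: 90 min, room temperature / Detection: G6PDH/diaphorase-coupled fluorescence, 1 mM NADP, 100 µM resazurin, 525/613 nm / Control set: DMSO wells with and without enzyme mix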
Tb hexokinase = Trypanosoma brucei hexokinase 1 inhibitors, primary screen, biochemical, G6PDH-coupled NADH absorbance, MLSCN library | inhibition, % at 10 µM | hexokinase 1 [Trypanosoma brucei] | recombinant TbHK1, G6PDH-coupled NADH A340 | 0.11% of 220,000 active;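 active means inhibition of 50% or more in the single-dose primary screen; inactive means inhibition below 50%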
PfGluPho inh = PfG6PD enzyme inhibitors, primary screen, biochemical, fluorescence intensity, uHTS. PfGluPho enzyme, NADPH resazurin-diaphorase fluorescence. glucose-6-phosphate dehydrogenase-6-phosphogluconolactonase (Plasmodium falciparum 3D7). 0.78% of 350,000 active. inhibition, % at 20 µM;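 active means inhibition reaching at least a set limit at 20 µM in the primary screen, cut at about 59% in these data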;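 further: 0% = DMSO wells with substrate and 100% = DMSO wells lacking glucose-6-phosphate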
EP2 confirm = cAMP induction in EP2, EP4, beta2-AR and parental cells, confirmation, counter-screen for EP2 modulator project, cell-based, five parallel assays, C6 glioma, HEK293. shares compounds with EP2 modulator. cAMP HTRF induction; plus low (about EC15) PGE2 agonist. calls only at 20 µM (by protocol). 47% of 1,300 active. AID 1080, 2008;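 active means cAMP induction above 50% in the main assay while under 30% in all four parallel counter assays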;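 further: rat C6 glioma cells stably expressing human EP2 receptor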
G6PDH counter = Leuconostoc G6PDH inhibition, confirmation, counter-screen for TbHK1 inhibitor project, biochemical, DPI cherry-picked compounds, single concentration; inhibition, % at 10 µM; shares compounds with Tb hexokinase; 7% of 210 active; purified G6PDH, NADH absorbance, 1 h;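 active means at least 50% inhibition in the glucose-6-phosphate dehydrogenase coupled counterscreen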
TbHK1 confirm = TbHK1 inhibitor retest, confirmation, biochemical, DPI cherry-picked primary actives; shares compounds with Tb hexokinase; recombinant TbHK1, G6PDH-coupled NADH A340 absorbance; inhibition, % at 10 µM; 10% of 210 active; AID 2560, 2010;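 active means inhibition of at least 50% in both of the two screening runs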;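 further: 0% and 100% set by the maximum and minimum signal control wells on each plate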
HKDC1 act conf2 = HKDC1 hexokinase activators, confirmation, biochemical, single concentration; recombinant HKDC1, G6PDH/diaphorase resazurin fluorescence; active compounds read low; 14% of 740 active; shares compounds with HKDC1 inh; inhibition, % at 20 µM;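 active means inhibition at or below a set negative limit, negative inhibition meaning the enzyme was activated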
PfG6PD confirm = PfG6PD inhibitors, hit retest, confirmation, biochemical, fluorescence intensity, single concentration; shares compounds with PfGluPho inh; 34% of 2,400 active; recombinant PfGluPho, NADPH-diaphorase-resazurin fluorescence; AID 504753, 2011; inhibition, % at 20 µM;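 active means inhibition of at least 50% at 20 µM in any single replicate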;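 further: 0% = DMSO with substrate and 100% = DMSO lacking glucose-6-phosphate substrate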
Diaphorase 10uM = diaphorase inhibitors and chemical oxidizers, confirmation, counter-screen for P. falciparum G6PD inhibitor project, biochemical, fluorescence intensity, 10 µM NADPH; inhibition, % at 20 µM; 39% of 820 active; shares compounds with PfGluPho inh; diaphorase-coupled resazurin reduction, NADPH 10 uM;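 active means average inhibition reaching 50% or more with the compound at 20 µM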;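 further: resorufin red fluorescence formed as diaphorase reduces resazurin using NADPH; 0% = DMSO with enzyme and 100% = DMSO without enzyme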
Diaphorase 30uM = diaphorase inhibitors and chemical oxidizers, confirmation, counter-screen for P. falciparum G6PD inhibitor project, biochemical, fluorescence intensity, 30 µM NADPH; inhibition, % at 20 µM; Diaphorase/resazurin coupled assay, resorufin fluorescence; AID 504863, 2011; 29% of 820 active; shares compounds with PfGluPho inh;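 active means inhibition averaging 50% or more, tested at 20 µM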;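 further: 0% = DMSO with enzyme and 100% = DMSO wells lacking diaphorase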
* marks the source's active call; other numbers are inactive results; i = inactive; . = not tested or not shown; + = active, no number; ! = repeats disagree. The list is not random: actives were taken first. Their share in the collection is about 2.5%.

SMILES | EP2 antag | EP2 modulator | PHOSPHO1 inh | HKDC1 inh | Tb hexokinase | PfGluPho inh | HKDC1 act conf2 | others
NC(=O)c1ccc(N=Cc2c(O)n(Cc3ccco3)c(=O)[nH]c2=O)cc1 | 5 | -19 | 28 | 36* | -32 | 25 | -17
CCN(CC)c1ccc(N=Cc2c(O)n(Cc3ccco3)c(=O)[nH]c2=O)cc1 | 5 | -4 | 8 | -2 | -22 | 11 | .
CCCc1ccc(CN2C3CCC2CC(O)(c2nccn2C)C3)s1 (stereo not given) | 5 | -1 | . | . | . | . | .
CCOC(=O)c1c(/N=C/c2c(O)n(-c3ccccc3F)c(=S)[nH]c2=O)sc2c1CCCC2 | 13 | 17 | 94* | 2 | 8 | 13 | .
O=C1CC=C2C3CC4N(CCC45c4cc(O)c(O)cc4N1C25)CC3=CCBr (stereo not given) | . | . | . | 45* | . | 126* | 26
COc1ccc(OC)c(N2C(=O)/C(=C/c3ccco3)C(=O)NC2=S)c1 | . | . | -11 | 82* | . | 19 | 77
COc1cccc(C2(O)CCNCC2)c1 | 10 | -6 | . | . | . | . | .
CCCCCn1c(=O)c(C(=O)NCc2ccco2)c(O)c2ccccc21 | 5 | 58 | 44 | -6 | 0 | -9 | .
CC[C@@H]1C(=O)OC[C@@H]1Cc1cncn1C | 16 | 80*! | -6 | 1 | 5 | 11 | . | EP2 confirm=i
C[C@@]12C[C@@H](c3ccoc3)OC(=O)[C@@H]1CC[C@]1(C)C2[C@H]2C=C[C@]1(O)C(=O)O2 (stereo not given in full) | 10 | 14 | . | . | . | . | .
CCn1c(C)cc(/C=C2\C(=O)NC(=O)N(c3ccccc3C)C2=O)c1C | 6 | -17 | 41 | -15 | -8 | -5 | .
CCn1nc(-c2ccccc2)nc2c(=O)n(C)c(=O)nc1-2 | 43* | -88 | 9 | -83 | 69* | 95* | . | G6PDH counter=34;TbHK1 confirm=38
CC[C@H](C)/C=C(C)/C=C/C1=CC2=C(Cl)C(=O)[C@@](C)(OC(C)=O)C(=O)C2=CO1 | 13 | . | . | 63* | . | 20 | 46
O=C1CC=C2C3CC4N(CCC45c4ccccc4N1C25)CC3=CCO (stereo not given) | . | . | . | -4 | . | 5 | .
Cc1ccc(-c2nc(C)sc2CC(=O)N(C)CCN(C)C)c(C)c1 | 32 | -2 | . | . | . | . | .
CC[C@@H]1C(=O)OC[C@@H]1Cc1cncn1C | . | . | . | -8 | . | 13 | .
O=C1NC(=O)C(=Cc2ccc(Br)s2)C(=O)N1 | 115* | -92 | . | . | . | . | .
O=c1c2ccccc2[se]n1-c1ccccc1 | 47*! | -2 | 89* | -116 | 91* | 127* | 5 | G6PDH counter=2;TbHK1 confirm=90*;PfG6PD confirm=113*;Diaphorase 10uM=-23;Diaphorase 30uM=-5
CC(=O)C1CC[C@H]2C3CC[C@H]4C[C@H](O)CC[C@]4(C)C3CC[C@]12C (stereo not given in full) | 19 | 50 | . | . | . | . | . | EP2 confirm=i
Cc1ccc2c(C)c3ccc4ccccc4c3c[n+]2c1 | . | . | . | -53 | . | -29 | -65*
COc1cccc2c1C(=O)c1c(O)c3c(c(O)c1C2=O)C[C@](O)(/C(C)=N/O)C[C@@H]3O[C@@H]1C[C@H](N)[C@@H](O)[C@H](C)O1 | 46* | 8 | . | . | . | . | .
COc1ccc(CN2CCN(C(=O)COc3ccccc3)CC2)c(OC)c1OC | 7 | -76 | . | . | . | . | .
N#CC1=C(N)Oc2c(c(=O)sc3ccccc23)C1c1ccncc1 (stereo not given) | 15 | -99 | 2 | -58 | -9 | -39 | -22
CCC1CCCCN1C(=O)CN1C2CCC1CC(O)(c1nccn1C)C2 (stereo not given) | . | 3 | . | . | . | . | .
Nc1c(C(=O)Nc2ccc([As](=O)(O)O)cc2)cnc2nnnn12 | 52* | 29 | . | . | . | . | .
SMILES | EP2 antag | EP2 modulator | PHOSPHO1 inh | HKDC1 inh | Tb hexokinase | PfGluPho inh | HKDC1 act conf2 | others
CCCN1C2CCCC1CC(NC(=O)C1CC1)C2 (stereo not given) | 15 | -5 | . | . | . | . | .
CCOc1cc(CN2CCN(C(=O)COc3cccc(C)c3)CC2)ccc1OC | 6 | -51 | . | . | . | . | .
Cc1ccc(N2C(=O)NC(=O)/C(=C\C=C\c3ccco3)C2=O)cc1 | 26 | -29 | 8 | 10 | 6 | 40 | .
O=C1NC(=S)N(c2ccc(F)cc2)C(=O)/C1=C\c1ccoc1 | 17 | 34 | 14 | 51* | 30 | 11 | 55
Cc1cc(/C=C2\C(=O)NC(=O)N(c3ccc(Cl)cc3)C2=O)c(C)n1-c1sc2c(c1C#N)CCCC2 | 12 | 15 | 4 | 69* | 0 | 10 | 56
COC(=O)C1CN(C#N)N(c2ccc(Cl)cc2)C12c1ccccc1-c1ccccc12 (stereo not given) | 9 | 50 | 1 | 87* | 1 | 29 | 74
C#CCOc1cccc(CN2C3CCC2CC(O)(c2cccc(F)c2)C3)c1 (stereo not given) | 6 | -55 | . | . | . | . | .
Cn1c(=O)c2c(nc(N/N=C/c3c(O)n(C4CCCCC4)c(=S)[nH]c3=O)n2C)n(C)c1=O | 11 | 30 | 41 | -46 | -21 | 11 | -49*
